The results in this text go back to ChEMBL document CHEMBL4477265, “Design and synthesis of cis-restricted benzimidazole and benzothiazole mimics of combretastatin A-4 as antimitotic agents with apoptosis inducing ability” (Bioorg Med Chem Lett, 2016).

The subject of experiment [1] is HeLa. Description: Antiproliferative activity against human HeLa cells after 48 hrs by sulforhodamine B assay. The class given is functional. For orientation: The SRB assay estimates cell density from bound dye.
For experiment [2], the system named is A549. Description: Antiproliferative activity against human A549 cells after 48 hrs by sulforhodamine B assay. The class given is functional. The settings on record: A549, 48 h.
Experiment [3] has as its system HepG2. Description: Antiproliferative activity against human HepG2 cells after 48 hrs by sulforhodamine B assay. The class given is functional. The conditions noted are these: HepG2, 48 h.
Experiment [4] deals with DU-145. Briefly: Antiproliferative activity against human DU145 cells after 48 hrs by sulforhodamine B assay. The class given is functional. The settings on record: DU-145, 48 h.
Experiment [5] has as its system HeLa. Briefly: Cell cycle arrest in human HeLa cells assessed as accumulation at G0 phase at 40 nM after 48 hrs by propidium iodide staining based flow cytometry (reference value: 5.64%). The class given is functional.
The test system of experiment [6] is HeLa. Description: Cell cycle arrest in human HeLa cells assessed as accumulation at G0 phase at 60 nM after 48 hrs by propidium iodide staining based flow cytometry (reference value: 5.64%). The class given is functional. In general terms: A flow cytometer gives signals particle by particle.
The test system of experiment [7] is HeLa. Description: Cell cycle arrest in human HeLa cells assessed as accumulation at G1 phase at 40 nM after 48 hrs by propidium iodide staining based flow cytometry (reference value: 73.28%). The experiment is classed as functional.
In experiment [8] the test system is HeLa. Description: Cell cycle arrest in human HeLa cells assessed as accumulation at G1 phase at 60 nM after 48 hrs by propidium iodide staining based flow cytometry (reference value: 73.28%). The class given is functional.
For experiment [9], the system named is HeLa. Briefly: Cell cycle arrest in human HeLa cells assessed as accumulation at S phase at 40 nM after 48 hrs by propidium iodide staining based flow cytometry (reference value: 3.52%). The experiment is classed as functional.
Experiment [10] concerns HeLa. Briefly: Cell cycle arrest in human HeLa cells assessed as accumulation at S phase at 60 nM after 48 hrs by propidium iodide staining based flow cytometry (reference value: 3.52%). The experiment is classed as functional.
Experiment [11] deals with HeLa. Description: Cell cycle arrest in human HeLa cells assessed as accumulation at G2/M phase at 40 nM after 48 hrs by propidium iodide staining based flow cytometry (reference value: 17.56%). The class given is functional.
Experiment [12] relates to HeLa. Description: Cell cycle arrest in human HeLa cells assessed as accumulation at G2/M phase at 60 nM after 48 hrs by propidium iodide staining based flow cytometry (reference value: 17.56%). The class given is functional.
The target in experiment [13] is Tubulin (Sus scrofa) (UniProt P02554+P02550). Briefly: Inhibition of porcine brain tubulin polymerization at 3 uM measured at 1 min interval for 1 hr by fluorescence plate reader assay relative to control. The gist of the method: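 Tubulin polymerization followed by fluorescence (excitation 360 nm, emission 420 nm) over 1 h at 37 °C, test agents at 3 μM; inhibition expressed as percentage of polymerization versus untreated control.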

The target of experiment [14] is Tubulin (Sus scrofa, UniProt P02554+P02550). Briefly: Inhibition of porcine brain tubulin polymerization measured at 1 min interval for 1 hr by fluorescence plate reader assay.
Experiment [15] relates to HeLa. Briefly: Cell cycle arrest in human HeLa cells assessed as accumulation at G2/M phase after 48 hrs by propidium iodide staining based flow cytometry. The class given is functional.
The target in experiment [16] is Tubulin (Homo sapiens) (UniProt P68371+Q9H4B7+P0DPH7+P68366+Q13509+Q71U36+P04350+Q3ZCM7+P07437+P68363+Q9BQE3+Q6PEY2+Q13885+Q9BVA1+Q9BUF5). Briefly: Inhibition of tubulin polymerization in human HeLa cells assessed as induction of microtubule disruption at 60 nM after 48 hrs by confocal microscopic analysis. The experiment is classed as cell-based. The procedure, abridged:
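HeLa cells grown on sterile cover slips, exposed 48 h at 60 nM, immunostained with α-tubulin antibody; microtubule network organization examined by confocal imaging.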

Experiment [17] relates to HeLa. Briefly: Induction of inner mitochondrial membrane potential depolarization in isolated mitochondria from human HeLa cells at 40 to 60 nM after 48 hrs by JC-1 staining based fluorescence plate reader assay. The experiment is classed as functional. The gist of the method:
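Mitochondria isolated and incubated with JC-1 dye alongside treatment at 40 and 60 nM; red/green fluorescence emission ratio recorded as the index of inner membrane potential, with untreated mitochondria as control.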

Experiment [18] has as its system HeLa. Description: Induction of apoptosis in human HeLa cells assessed as caspase-3 activation using AFC-labeled caspase-3 substrate at 40 to 60 nM after 24 to 48 hrs by fluorescence plate reader assay relative to combretastatin A-4. The class given is functional. The gist of the method: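 HeLa cells exposed at 40 and 60 nM; caspase-3 and caspase-9 activity measured fluorimetrically with conjugated caspase substrates at two time points.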

The subject of experiment [19] is HeLa. Briefly: Induction of apoptosis in human HeLa cells assessed as caspase-9 activation using AFC-labeled substrate at 40 to 60 nM after 24 to 48 hrs by fluorescence plate reader assay relative to combretastatin A-4.

Structures are written as SMILES. Calls of active or inactive are those of the source. No cut-off for these calls is given here.

Chain of Tubulin (Sus scrofa) (P02550 whole entry, looked up): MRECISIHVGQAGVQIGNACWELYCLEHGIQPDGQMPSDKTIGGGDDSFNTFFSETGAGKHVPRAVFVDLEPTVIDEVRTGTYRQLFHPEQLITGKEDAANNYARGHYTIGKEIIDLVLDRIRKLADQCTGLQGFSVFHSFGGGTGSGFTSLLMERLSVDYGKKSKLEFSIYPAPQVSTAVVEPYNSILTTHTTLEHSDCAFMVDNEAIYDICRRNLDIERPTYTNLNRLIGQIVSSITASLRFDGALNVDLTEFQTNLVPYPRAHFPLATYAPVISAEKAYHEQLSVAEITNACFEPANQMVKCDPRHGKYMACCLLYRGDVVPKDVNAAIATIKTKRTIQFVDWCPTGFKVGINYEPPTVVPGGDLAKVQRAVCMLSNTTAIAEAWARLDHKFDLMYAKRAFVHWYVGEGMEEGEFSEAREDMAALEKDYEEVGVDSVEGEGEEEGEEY
Chain of Tubulin (Sus scrofa) (P02554 whole entry, looked up): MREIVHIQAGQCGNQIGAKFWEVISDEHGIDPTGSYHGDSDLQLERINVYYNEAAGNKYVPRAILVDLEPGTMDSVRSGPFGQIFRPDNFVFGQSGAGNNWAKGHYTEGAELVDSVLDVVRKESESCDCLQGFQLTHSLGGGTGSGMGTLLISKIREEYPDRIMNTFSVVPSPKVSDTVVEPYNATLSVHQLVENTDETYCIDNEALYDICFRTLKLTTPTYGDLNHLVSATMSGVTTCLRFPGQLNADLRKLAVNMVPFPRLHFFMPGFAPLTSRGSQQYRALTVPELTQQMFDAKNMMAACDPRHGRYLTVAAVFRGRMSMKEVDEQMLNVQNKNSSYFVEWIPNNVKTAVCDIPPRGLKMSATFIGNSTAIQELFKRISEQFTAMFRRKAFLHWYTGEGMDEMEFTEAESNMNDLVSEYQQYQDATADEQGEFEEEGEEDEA

For `COc1ccc2nc(-c3cccnc3-c3ccc(C(F)(F)F)cc3)sc2c1`, the 50% growth inhibitory concentration (GI50) came out at 15.7 µM in [1] and 17 µM in experiment [2].
For the compound `COc1ccc(-c2ncccc2-c2nc3cc(OC)c(OC)cc3[nH]2)cc1`, the GI50 is 21.4 µM in experiment [1], 42.5 µM in [3] and 19.5 µM in experiment [2].
In the case of `COc1ccc2nc(-c3cccnc3-c3cc(C(F)(F)F)ccc3Cl)sc2c1`, the GI50 in [1] was determined as 0.04 µM; in [3], 0.079 µM; in experiment [2], 0.091 µM; in [4] it was 0.052 µM. Further, the Activity in [5] is 8.13%; in [6] it was 20.47%; in experiment [7], 43%; in experiment [8], 15.19%; in [9], 24.62%; in experiment [10], 10.3%. The Activity is 24.26% in experiment [11], 54.05% in [12] and “Dose-dependent effect” in experiment [15]. The compound further showed an inhibition in experiment [13] of 68.3%. In addition, the IC50 in experiment [14] stood at 1.91 µM. In addition, the inhibition entry in [16] is “Active”. Besides, in experiment [17], the outcome was Active. Further, the “fold change (FC)” value in experiment [18] and in experiment [19] was 2 each time.
Regarding `FC(F)(F)c1ccc(Cl)c(-c2ncccc2-c2nc3ccccc3s2)c1`, the GI50 in experiment [1] was determined as 4.89 µM; in experiment [3] it was 15 µM; in experiment [2], 7.41 µM; in [4] it was 5.49 µM.
Take `COc1ccc(-c2ncccc2-c2nc3ccc(OC)cc3s2)cc1`: the values for the GI50 in experiment [1] and in experiment [2] were 8.1 µM and 13.3 µM, respectively.
Regarding `COc1ccc(-c2ncccc2-c2nc3cc(OC)c(OC)cc3[nH]2)cc1OC`, the GI50 in experiment [1] was 7.7 µM; in experiment [3], 1.9 µM; in experiment [2], 7.9 µM; in [4], 4.19 µM.
Turning to `COc1cc2nc(-c3cccnc3-c3cc(OC)c(OC)c(OC)c3)sc2cc1OC`, the GI50 came out at 1.6 µM in [1], 0.5 µM in experiment [3], 0.5 µM in experiment [2] and 0.6 µM in experiment [4].
Turning to `COc1cc(-c2ncccc2-c2nc3ccccc3[nH]2)cc(OC)c1OC`, the GI50 worked out at 2.6 µM in [1], 3.5 µM in experiment [3], 4.5 µM in experiment [2] and 14.6 µM in experiment [4].
In the same order, the values of `COc1ccc2nc(-c3cccnc3-c3cc(C(F)(F)F)ccc3Cl)[nH]c2c1` are 0.15 µM, 0.76 µM, 0.75 µM and 0.21 µM.
The like results for `COc1cc2nc(-c3cccnc3-c3cc(OC)c(OC)c(OC)c3)[nH]c2cc1OC` were, in that order, 1.7 µM, 1.5 µM, 2.5 µM and 0.6 µM.
With `COc1ccc2nc(-c3cccnc3-c3ccc(C(F)(F)F)cc3)[nH]c2c1`, the GI50 worked out at 38.2 µM in experiment [2] and 32.1 µM in [4].
On to `COc1ccc2nc(-c3cccnc3-c3ccc(OC)c(OC)c3)[nH]c2c1`, for which the GI50 in experiment [1] was 16.6 µM; in [3] it was 44.8 µM; in experiment [2], 27.6 µM; in experiment [4], 12 µM.
Take `COc1ccc(-c2ncccc2-c2nc3ccc(OC)cc3[nH]2)cc1`: halving of growth in [4] (GI50) required 19.6 µM. That is a double-digit micromolar value.
Consider `COc1ccc2nc(-c3cccnc3-c3cc(OC)c(OC)c(OC)c3)[nH]c2c1`, for which the GI50 in [1] turned out to be 5 µM; in [3], 0.84 µM; in experiment [2], 1.5 µM; in experiment [4], 0.29 µM.
As for `COc1ccc(-c2ncccc2-c2nc3ccc(Cl)cc3[nH]2)cc1`, growth in [4] was halved (GI50) at 34.7 µM.
`COc1ccc(-c2ncccc2-c2nc3cc(OC)c(OC)cc3s2)cc1`: the GI50 in experiment [1] was determined as 11.3 µM; in experiment [3], 30.9 µM; in experiment [2] it was 59.1 µM.
Consider `COc1ccc(-c2ncccc2-c2nc3cc(OC)c(OC)cc3s2)cc1OC`, for which the GI50 in experiment [1] came out at 13.5 µM; in experiment [3] it was 1.2 µM; in experiment [2] it was 7.58 µM; in experiment [4], 5.91 µM.
As to `COc1ccc(-c2ncccc2-c2nc3ccc(Cl)cc3s2)cc1`, the GI50 came out at 7.7 µM in [1], 3.9 µM in experiment [3], 7.9 µM in experiment [2] and 0.19 µM in [4].
As to `COc1ccc(-c2ncccc2-c2nc3ccccc3[nH]2)cc1OC`, the GI50 in experiment [3] was 12.4 µM; in experiment [4], 5.8 µM.
Take `FC(F)(F)c1ccc(-c2ncccc2-c2nc3ccc(Cl)cc3s2)cc1`: the GI50 in experiment [1] was 20.4 µM; in experiment [3], 32.5 µM; in experiment [2] it was 19.5 µM.
As to `COc1ccc2nc(-c3cccnc3-c3ccc(OC)c(OC)c3)sc2c1`, the GI50 in experiment [1] is 6.2 µM; in experiment [3] it was 2.2 µM; in [2], 1.7 µM; in experiment [4], 6.8 µM.
On to `COc1ccc(/C=C\c2cc(OC)c(OC)c(OC)c2)cc1O` [COMBRETASTATIN A4], for which the GI50 in [1] is 0.06 µM; in experiment [3], 0.08 µM; in [2], 0.06 µM; in [4] it was 0.07 µM. The Activity in experiment [5] is reported as 25.87%; in [6], 24.78%; in experiment [7] it was 17.92%; in experiment [8], 17.29%; in experiment [9] it was 17.34%; in experiment [10], 16.44%. Also, the Activity in experiment [11] was determined as 38.87%; in [12], 41.48%. The result in experiment [17] was Active.
Consider `FC(F)(F)c1ccc(Cl)c(-c2ncccc2-c2nc3ccc(Cl)cc3s2)c1`, for which the figures for the GI50 in [1], in experiment [3] and in [2] were 5.8 µM, 1.2 µM and 1.5 µM, respectively.
On to `FC(F)(F)c1ccc(-c2ncccc2-c2nc3ccc(Cl)cc3[nH]2)cc1`, for which the results for the GI50 in experiment [1] and in experiment [2] were 15.8 µM and 18.4 µM, respectively.
With `COc1ccc(-c2ncccc2-c2nc3ccccc3s2)cc1OC`, the GI50 in [1] worked out at 1.8 µM; in experiment [3], 0.7 µM; in experiment [2], 0.2 µM; in [4], 3.6 µM.
Turning to `COc1ccc(S(=O)(=O)Nc2cccnc2Nc2ccc(O)cc2)cc1` [ABT-751], the GI50 in experiment [1] came to 4.8 µM; in [3], 2.8 µM; in experiment [2], 1.8 µM; in [4], 1.2 µM.
The like results for `COc1cc(-c2ncccc2-c2nc3ccccc3s2)cc(OC)c1OC` were, in that order, 4.8 µM, 3.5 µM, 3.2 µM and 4.1 µM.
`COc1ccc2nc(-c3cccnc3-c3cc(OC)c(OC)c(OC)c3)sc2c1`: the GI50 was determined as 0.06 µM in experiment [1], 0.26 µM in experiment [3], 0.13 µM in experiment [2] and 0.18 µM in experiment [4]. In addition, the Activity in experiment [5] came out at 13.27%; in [6], 25.35%; in experiment [7], 51.22%; in [8], 19.54%; in [9] it was 11.86%; in experiment [10], 14.3%. The Activity in [11] was 23.65%; in [12], 40.8%; in experiment [15] it was “Dose-dependent effect”. The compound also returned an inhibition in experiment [13] of 60.1%. In addition, the IC50 in [14] was 2.01 µM. Besides, the inhibition entry in experiment [16] was “Active”. The result in experiment [17] was Active. The “fold change (FC)” value in [18] and in [19] was 2 throughout.

The GI50 is the concentration at which growth is held to half of that of the control. Read a high GI50 as less potent growth inhibition. Usually inhibition stands for the share of the control response that was lost under treatment. Broadly, the IC50 is the concentration needed to halve the response being measured.
